Bounds are passed on as bounds.

Experiment [1] can be described thus: Antiproliferative activity against rat HSC-T6 cells assessed as reduction in cell viability. The class given is functional, cell-based. In a few lines: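 Immortalized rat hepatic stellate line HSC-T6. Viability was measured by a procedure from earlier work, and IC50 values were derived from it. Epigallocatechin-3-gallate was the positive control.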
Experiment [2] can be described thus: Induction of apoptosis in rat HSC-T6 cells assessed as viable cells at 1 uM after 48 hrs using annexin-V/PI double staining by flow cytometry (reference value: 99.2 %). The class given is functional. The note with it: HSC-T6, 48 h, read-out: Activity. Background: Flow cytometry measures light scatter and fluorescence of single cells or particles in a stream.

The nature of experiment [3]: Induction of apoptosis in rat HSC-T6 cells assessed as early apoptotic cells at 1 uM after 48 hrs using annexin-V/PI double staining by flow cytometry (reference value: 0.150 %). It counts as functional.
Experiment [4] in a line: Induction of apoptosis in rat HSC-T6 cells assessed as late apoptotic cells at 1 uM after 48 hrs using annexin-V/PI double staining by flow cytometry (reference value: 0.130 %). The class given is functional.
Experiment [5] can be described thus: Induction of apoptosis in rat HSC-T6 cells assessed as necrotic cells at 1 uM after 48 hrs using annexin-V/PI double staining by flow cytometry (reference value: 0.550 %). The class given is functional.
Experiment [6] is described as follows: Induction of apoptosis in rat HSC-T6 cells assessed as viable cells at 3 uM after 48 hrs using annexin-V/PI double staining by flow cytometry (reference value: 99.2 %). It counts as functional. The note with it: HSC-T6, 48 h, read-out: Activity.
Experiment [7] in a line: Induction of apoptosis in rat HSC-T6 cells assessed as early apoptotic cells at 3 uM after 48 hrs using annexin-V/PI double staining by flow cytometry (reference value: 0.150 %). The class given is functional.
A short description of experiment [8]: Induction of apoptosis in rat HSC-T6 cells assessed as late apoptotic cells at 3 uM after 48 hrs using annexin-V/PI double staining by flow cytometry (reference value: 0.130 %). It counts as functional.
Experiment [9] in a line: Induction of apoptosis in rat HSC-T6 cells assessed as necrotic cells at 3 uM after 48 hrs using annexin-V/PI double staining by flow cytometry (reference value: 0.550 %). The class given is functional.

As usually defined, the IC50 is the point on the concentration scale where inhibition reaches its midpoint. Take `CC1(C)C=Cc2c(cc(O)c3c(=O)c4c5c(ccc4oc23)OC(C)(C)C=C5)O1`: the IC50 in experiment [1] is more than 30 µM. In the case of `C=CC(C)(C)c1c(OC)c(CC=C(C)C)c2oc3cc(O)c(O)cc3c(=O)c2c1O`, the IC50 in experiment [1] turned out to be 9.7 µM. Further, the viability at 1 µM in [2] worked out at 80.8%. Further, the Activity in experiment [3] is 11.5%; in experiment [4] it was 2.54%; in [5] it was 5.19%; in experiment [7], 8.76%; in experiment [8] it was 5.81%; in experiment [9], 6.67%. In experiment [6], the viability at 3 µM was found to be 78.8%. For the compound `C[C@@H]1Oc2cc3oc4c5c(c(O)cc4c(=O)c3c(O)c2C1(C)C)OC(C)(C)C=C5`, the IC50 in experiment [1] was found to be 15.9 µM. Still for that read-out and setting: the result for `COc1c2c(c3c(=O)c4ccc(O)c(O)c4oc3c1CC=C(C)C)O[C@H](C)C2(C)C` reads 14.8 µM; that for `COc1c2c(c3c(=O)c4cc(O)c(O)cc4oc3c1CC=C(C)C)O[C@@H](C)C2(C)C`, 15.2 µM; that for `CC1(C)C=Cc2cc(C(=O)c3cccc(O)c3)c(O)c(O)c2O1`, 7.1 µM. Still for that read-out and setting: the result for `O=c1c2ccc(O)cc2oc2ccc(O)cc12` reads more than 30 µM; that for `COc1cc2oc3cc(O)cc(O)c3c(=O)c2cc1OC`, more than 30 µM. With `CC(C)=CCc1c(O)cc(O)c2c(=O)c3cccc(O)c3oc12`, the IC50 in experiment [1] was more than 30 µM.

For `CC1Oc2cc(O)c3c(=O)c4ccc(O)c(O)c4oc3c2C1(C)C` (centres undefined), the IC50 in experiment [1] stood at 13.1 µM. Still for that read-out and setting: the result for `COc1c(CC=C(C)C)c(O)c2c(=O)c3cc(O)c(O)cc3oc2c1CC=C(C)C` [CUDRATRICUSXANTHONE K] reads more than 30 µM; that for `CC(C)=CCc1c(O)c(O)cc2c(=O)c3c(O)c4c(cc3oc12)OC(C)C4(C)C` (centres undefined) [CUDRAXANTHONE M], 10.4 µM; that for `O=C(O[C@@H]1Cc2c(O)cc(O)cc2O[C@@H]1c1cc(O)c(O)c(O)c1)c1cc(O)c(O)c(O)c1` [EPIGALOCATECHIN GALLATE], 29.8 µM. Take `CC(C)=CCc1c(O)cc(O)c2c(=O)c3c(CC=C(C)C)c(O)ccc3oc12` [GERONTOXANTHONE H]: the IC50 in experiment [1] was more than 30 µM. Regarding `C=CC(C)(C)c1c(OC)cc(O)c2c(=O)c3ccc(O)c(O)c3oc12` [ISOCUDRANIAXANTHONE B], in [1], the IC50 turned out to be 17.3 µM. Same read-out and setting: the same measure for `C=CC(C)(C)c1c(O)c(CC=C(C)C)c2oc3cc(O)c(O)cc3c(=O)c2c1O` [MACLURAXANTHONE B]: 13.3 µM.

The values above are taken from ChEMBL document CHEMBL3352135, “Antiproliferative prenylated xanthones and benzophenones from the roots of Cudrania tricuspidata in HSC-T6 cells” (J Nat Prod, 2014).
